According to the RNAGym collection of RNA variant scans (doi:10.1126/science.aae0568):
Fewer inactive variants are shown than the library holds.

B1: tRNA (parent)
chain: GUUCCGUUGGCGUAAUGGUAACGCGUCUCCCUCCUAAGGAGAAGACUGCGGGUUCGAGUCCCGUACGGAACG

Variants of: B1
Assay: yeast fitness relative to wild type (ratio to wild type); higher = fitter; tRNA-Arg(CCU), competitive growth, 37 C, YPD
Summary of the method: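 Start and end populations of a pooled competition were compared by 100-nucleotide paired-end sequencing of gene amplicons. The Saccharomyces cerevisiae strains carried tRNA-Arg(CCU) gene variants at the native genomic locus, synthesised with a 3% per-site mutation rate at 69 sites, and competed in YPD at 37°C for 24 hours in six parallel replicates. Darwinian fitness relative to wild type was based on the change in genotype frequencies. Genotypes required ≥ 100 starting reads, and estimates < 0.5 were set to 0.5.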

Point of comparison: U32C A37G C55A A65U G68C, yeast fitness 0.575. Against it:
- C31U U53C — higher, 0.633
- C31U U53G C61G A70U — lower, ≤ 0.5
- C31U U54C — higher, 0.82
- C31U U54C U59C — lower, 0.562
- C31U U59C — higher, 1.02
- U32A — higher, 0.742
- U32A A36C A70G — lower, ≤ 0.5
- U32A A37C — higher, 0.771
- U32A A37C A42C C49A U53A — lower, ≤ 0.5
- U32A A37C C60A — lower, ≤ 0.5
- U32A A37C C66U — lower, ≤ 0.5
- U32A A37C G51C A57U — lower, ≤ 0.5
- U32A A40C — higher, 0.694
- U32A A40C G58C G63A — lower, ≤ 0.5
- U32A A40U — higher, 0.774
- U32A A40U G41C C46A G52A — higher, 0.656
- U32A A42C G63C A65U C66U — lower, ≤ 0.5
- U32A A42G C55U — lower, ≤ 0.5
- U32A A42U — higher, 0.861
- U32A A43G C61U — lower, ≤ 0.5
- U32A A43G U64G — lower, ≤ 0.5
- U32A A45U — higher, 0.789
- U32A A45U A69C — higher, 0.706
- U32A A69C — higher, 0.882
- U32A A69U — higher, 0.958
- U32A A70U — higher, 0.857
- U32A C33G — higher, 0.706
- U32A C33U A42U C60A — higher, 0.595
- U32A C33U G52A — higher, 0.597
- U32A C33U U47A — lower, 0.54
- U32A C34A — higher, 0.648
- U32A C34A U53C U64A — lower, ≤ 0.5
- U32A C34G C55G G68A A70C — lower, ≤ 0.5
- U32A C34U — lower, 0.531
- U32A C34U C61U — lower, 0.54
- U32A C46U G63C — lower, ≤ 0.5
- U32A C55U — lower, 0.501
- U32A G38C U47A — lower, ≤ 0.5
- U32A G39A G58A C61A C62G — lower, ≤ 0.5
- U32A G39A G63A — lower, ≤ 0.5
- U32A G41C A65U — lower, ≤ 0.5
- U32A G52C — lower, ≤ 0.5
- U32A G52C C55U C61U C66U — lower, ≤ 0.5
- U32A G58C — higher, 0.651
- U32A G63U U64A A65U — higher, 0.634
- U32A U54A — lower, ≤ 0.5
- U32C — higher, 0.966
- U32C A36G — higher, 0.861
- U32C A36G G63A — higher, 0.628
- U32C A36U C61G — lower, ≤ 0.5
- U32C A36U C61U — lower, ≤ 0.5
- U32C A36U G38A G50A — higher, 0.584
- U32C A37C — higher, 0.771
- U32C A37C A57U — lower, ≤ 0.5
- U32C A37U — higher, 0.729
- U32C A37U G52A C66A — lower, ≤ 0.5
- U32C A40C — higher, 0.986
- U32C A40G C49G — lower, 0.514
- U32C A40G C62G G68A A69C — lower, ≤ 0.5
- U32C A40U — higher, 1.01
- U32C A40U A43G — higher, 0.684
- U32C A40U A69C — higher, 0.747
- U32C A40U C55A G56C — lower, ≤ 0.5
- U32C A40U C55G — higher, 0.703
- U32C A42G G63A — lower, 0.556
- U32C A42U — higher, 0.974
- U32C A42U G51C — lower, 0.533
- U32C A43C — higher, 0.83
- U32C A43C A65U — lower, 0.503
- U32C A43C A69G — lower, ≤ 0.5
- U32C A43C C49U — higher, 0.648
- U32C A43C G52A C55U C60A — lower, ≤ 0.5
- U32C A43G A45G — higher, 0.608
- U32C A43G A65C — higher, 0.913
- U32C A45G A57U — lower, ≤ 0.5
- U32C A45U C46G A69C — lower, ≤ 0.5
- U32C A45U G52A A70U — lower, ≤ 0.5
- U32C A45U G67A — lower, ≤ 0.5
- U32C A57G — higher, 0.861
- U32C A70C — higher, 0.991
- U32C A70U — higher, 0.935
- U32C C33A — higher, 0.628
